UCH37 DUB inh = inhibitors of human deubiquitinating enzyme UCH37. Q9Y5K5. purified proteasome/UCH37, Ub-AMC cleavage fluorescence. inhibition, % (concentration not given with the values). hit rate 0.33% among 330,000;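 active = mean inhibition over replicate wells above about 20%, limit read from the data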
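Assay system: Proteasome-bound UCH37. Buffer or medium: pH 7.4 Tris-HCl (50 mM) with ovalbumin, ATP-MgCl2, DTT. Incubation: 30 min preincubation with enzyme, 25 min cleavage at room temperature. Measured by: fluorescence, ex 355 nm, em 460 nm. Read-out basis: percent inhibition. Control set: wells without proteasome as full block, compound-free enzyme plus substrate as uninhibited.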
ALR H2O2 inh = human ALR oxidase inhibition via reduced H2O2; purified ALR, DTT oxidation, H2O2 HRP-luminol luminescence; hit rate 3.8% among 290,000; inhibition, % (no concentration beside the values); P55789;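 active = mean replicate inhibition above about 79%, with every replicate also reaching it, limit read from the data; inconclusive = only one of the two criteria met; inactive = mean below limit and not every replicate reaching it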
Target sequence (P55789 whole entry, looked up): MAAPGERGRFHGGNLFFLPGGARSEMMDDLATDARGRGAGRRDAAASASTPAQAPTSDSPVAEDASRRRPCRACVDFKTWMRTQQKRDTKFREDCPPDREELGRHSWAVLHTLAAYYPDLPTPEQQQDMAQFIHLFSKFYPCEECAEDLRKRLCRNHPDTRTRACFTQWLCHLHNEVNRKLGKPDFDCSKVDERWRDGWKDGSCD
HDAC3 inh = human HDAC3 inhibition; O15379; recombinant HDAC3, fluorogenic peptide/trypsin coupled, fluorescence; hit rate 0.15% among 320,000; AID 2718; inhibition, % at 8.3 µM; in the data active = inhibition above about 26%, passing the limit was not always enough; inconclusive = no clear call, values can overlap the other calls
Rtt109 HAT inh = C. albicans Rtt109 histone acetyltransferase inhibition | Q5AAJ8 | purified Rtt109/Vps75, ThioGlo CoA-SH fluorescence, 4 h | inhibition, % at 34.9 µM | hit rate 0.16% among 330,000;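 active = inhibition of at least 50% in every replicate; inconclusive = best replicate reaches 50% inhibition but some replicates fall short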
Target sequence (Q5AAJ8 whole entry, looked up): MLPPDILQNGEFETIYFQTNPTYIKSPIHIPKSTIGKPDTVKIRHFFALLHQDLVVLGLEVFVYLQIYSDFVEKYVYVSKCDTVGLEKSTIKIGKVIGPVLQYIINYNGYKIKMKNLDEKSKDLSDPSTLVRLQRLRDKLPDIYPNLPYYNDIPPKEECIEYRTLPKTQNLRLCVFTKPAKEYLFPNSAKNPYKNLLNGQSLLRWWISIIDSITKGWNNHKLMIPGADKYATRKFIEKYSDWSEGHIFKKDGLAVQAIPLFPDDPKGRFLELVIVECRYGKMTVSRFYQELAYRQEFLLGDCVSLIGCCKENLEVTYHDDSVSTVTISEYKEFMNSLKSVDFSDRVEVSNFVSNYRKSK
PfM18AAP inh-1 = blocks P. falciparum M18 aspartyl aminopeptidase. AID 1822. inhibition, % at 7.35 µM. hit rate 1.2% among 290,000. recombinant PfM18AAP, H-Glu-NHMec fluorogenic cleavage;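 active = inhibition above the campaign mean inhibition over all tested compounds plus 3 SD, cut at about 28% in these data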
FAS TE block = FAS thioesterase (human) inhibition. P49327. recombinant FAS-TE, OMFH fluorogenic substrate, fluorescence endpoint. inhibition, % at 15 µM. hit rate 0.67% among 360,000. AID 602261;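 active = compounds whose normalised, plate-corrected inhibition of enzyme fluorescence in the single-dose primary screen is 50% or more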
PfM18AAP inh-2 = PfM18AAP inhibition, confirmation | recombinant PfM18AAP, H-Glu-NHMec fluorogenic cleavage | shares compounds with PfM18AAP inh-1 | hit rate 28% among 2,400 | inhibition, % at 7.35 µM;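 active = mean inhibition over replicate wells above the hit cutoff set for the earlier primary screen, cut at about 29% in these data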
CTSL1 confirm = counter-screen for PFM18AAP inhibitors: confirmation of human cathepsin L inhibitors. shares compounds with PfM18AAP inh-1. inhibition, % at 5.96 µM. 2,400 tested, under 10 active. purified cathepsin L1, Z-Leu-Arg-MCA fluorescence;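 active = average inhibition across replicates above the hit cutoff set in the earlier primary screen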
Numbers stand for hits. A selection: hits, their analogues and other compounds. The true share with any hit is near 4.6%.

What do the screens show for `CC(C)(C)c1ccc2c(c1)OC(C(=O)NN=Cc1ccccn1)CO2` (stereo unspecified)?
UCH37 DUB inh: inactive

Results for CCCCCc1cc(=O)oc2c(C(CCN(CC)CC)c3ccc(OC)cc3)c(OC)cc(OC)c12 (stereo unspecified) ?
UCH37 DUB inh: inactive; ALR H2O2 inh: inactive; HDAC3 inh: inactive; Rtt109 HAT inh: inactive; FAS TE block: inactive

How did COc1ccccc1/C=N/NC(=O)c1c(-c2ccccc2)noc1C do in these assays?
ALR H2O2 inh: inactive; HDAC3 inh: inactive; Rtt109 HAT inh: inactive; PfM18AAP inh-1: inactive; FAS TE block: inactive

Results for CCOc1ccc(C=NNc2ccc(S(=O)(=O)Nc3ccccc3C(=O)O)cc2[N+](=O)[O-])cc1 ?
UCH37 DUB inh: inactive; ALR H2O2 inh: inactive; HDAC3 inh: inactive; Rtt109 HAT inh: inactive; FAS TE block: inactive

How did C/C(C=NNC(=O)CSc1nc(C)cc(C)n1)=C/c1ccccc1 do in these assays?
UCH37 DUB inh: inactive

What do the screens show for `O=c1oc2c(-c3ccc([N+](=O)[O-])cc3)cc(O)cc2s1`?
UCH37 DUB inh: inactive; ALR H2O2 inh: inactive; HDAC3 inh: inactive; Rtt109 HAT inh: inactive; PfM18AAP inh-1: 33; FAS TE block: inactive; PfM18AAP inh-2: inactive; CTSL1 confirm: inactive

Results for Cc1cccc2sc(NNC(=O)c3ccc(S(=O)(=O)N4CC(C)CC(C)C4)cc3)nc12 (stereo unspecified) ?
UCH37 DUB inh: inactive; ALR H2O2 inh: inactive; HDAC3 inh: inactive; Rtt109 HAT inh: inactive; PfM18AAP inh-1: 32; FAS TE block: inactive; PfM18AAP inh-2: inactive; CTSL1 confirm: inactive

Results for Cc1cccc(N2C(=O)C(O)=C(C(=O)c3cccs3)C2c2ccc(F)cc2)n1 (stereo unspecified) ?
UCH37 DUB inh: inactive; ALR H2O2 inh: inactive; HDAC3 inh: inactive; Rtt109 HAT inh: inactive; PfM18AAP inh-1: inactive; FAS TE block: inactive

How did O=c1nc(/C=C/c2ccc(O)c(O)c2)oc2ccccc12 do in these assays?
UCH37 DUB inh: inactive; Rtt109 HAT inh: inactive; PfM18AAP inh-1: 63; FAS TE block: inactive; PfM18AAP inh-2: 56; CTSL1 confirm: inactive

How did Cc1cc(O)c(Oc2cc(C)cc(O)c2O)c(O)c1 do in these assays?
UCH37 DUB inh: inactive; HDAC3 inh: inactive; Rtt109 HAT inh: inactive; PfM18AAP inh-1: 49.6; FAS TE block: inactive; PfM18AAP inh-2: 36.2; CTSL1 confirm: inactive

What do the screens show for `N#CC1=C(N)Oc2cc(N)ccc2C1c1cccc(F)c1` (stereo unspecified)?
UCH37 DUB inh: inactive; ALR H2O2 inh: inconclusive; HDAC3 inh: inactive; Rtt109 HAT inh: inactive; PfM18AAP inh-1: inactive; FAS TE block: inactive

How did CCc1nnc(NC(=O)CSc2nnc(CSc3nc(C)cc(C)n3)o2)s1 do in these assays?
UCH37 DUB inh: inactive; ALR H2O2 inh: inactive; HDAC3 inh: inactive; Rtt109 HAT inh: inactive; PfM18AAP inh-1: 36.2; FAS TE block: inactive; PfM18AAP inh-2: inactive; CTSL1 confirm: inactive

What do the screens show for `O=C(Cn1cncn1)c1ccccc1Br`?
UCH37 DUB inh: inactive; HDAC3 inh: inactive; Rtt109 HAT inh: inactive; PfM18AAP inh-1: 38.8; FAS TE block: inactive; PfM18AAP inh-2: inactive; CTSL1 confirm: inactive

What do the screens show for `CC(=O)c1c(C)oc2ccc(NS(=O)(=O)c3ccc(O)c(C(=O)O)c3)cc12`?
UCH37 DUB inh: inactive; ALR H2O2 inh: inactive; HDAC3 inh: inactive; Rtt109 HAT inh: inactive; PfM18AAP inh-1: inactive; FAS TE block: inactive

What do the screens show for `CCCCCCC(=O)NN=Cc1ccco1`?
UCH37 DUB inh: inactive

How did CC(=O)Oc1cc2cccc(OC(C)=O)c(=O)c2c(OC(C)=O)c1OC(C)=O do in these assays?
UCH37 DUB inh: inactive; ALR H2O2 inh: 99; HDAC3 inh: inactive; Rtt109 HAT inh: inconclusive; PfM18AAP inh-1: 53; FAS TE block: inactive; PfM18AAP inh-2: 30; CTSL1 confirm: inactive

Results for CC(=NNC(=O)c1cc(C)nc2ccccc12)c1ccco1 ?
UCH37 DUB inh: inactive

What do the screens show for `Cc1ccc(-c2cc(C(=O)NN=Cc3c(C)nn(C)c3C)c3ccccc3n2)c(C)c1`?
UCH37 DUB inh: inactive

What do the screens show for `Cc1cccc(Nc2nc(N)c([N+](=O)[O-])c(NCCO)n2)c1`?
ALR H2O2 inh: inactive; HDAC3 inh: inactive; Rtt109 HAT inh: inactive; PfM18AAP inh-1: inactive; FAS TE block: inactive

How did COCCN(C(=S)Nc1c(C)cc(C)cc1C)C(C)c1cccnc1 (stereo unspecified) do in these assays?
UCH37 DUB inh: inactive; ALR H2O2 inh: inactive; HDAC3 inh: inactive; Rtt109 HAT inh: inactive; PfM18AAP inh-1: 49.3; FAS TE block: inactive; PfM18AAP inh-2: inactive; CTSL1 confirm: inactive

How did O=C1NC(=S)CN1c1ccccc1 do in these assays?
UCH37 DUB inh: inactive; ALR H2O2 inh: inactive; HDAC3 inh: inactive; Rtt109 HAT inh: 140.7; PfM18AAP inh-1: 41.6; FAS TE block: inactive; PfM18AAP inh-2: inactive; CTSL1 confirm: inactive

Results for C=CCn1c(SCC(=O)c2ccc(O)c(O)c2)nnc1-c1ccccc1OC ?
UCH37 DUB inh: inactive; ALR H2O2 inh: inactive; HDAC3 inh: inactive; Rtt109 HAT inh: inactive; PfM18AAP inh-1: 49; FAS TE block: inactive; PfM18AAP inh-2: 34; CTSL1 confirm: inactive

How did CC(C)NC(=O)Nc1n[nH]c(Nc2ccc(Cl)cc2)n1 do in these assays?
UCH37 DUB inh: inactive; ALR H2O2 inh: inactive; HDAC3 inh: inactive; Rtt109 HAT inh: inactive; PfM18AAP inh-1: 40; FAS TE block: inactive; PfM18AAP inh-2: inactive; CTSL1 confirm: inactive

How did CS(=O)(=O)c1ccc2c(c1)sc1nc(=O)c(/C=C3/C=CC(=O)C(O)=C3)c(N)n12 do in these assays?
UCH37 DUB inh: inactive; ALR H2O2 inh: 90; HDAC3 inh: inactive; Rtt109 HAT inh: inactive; PfM18AAP inh-1: 58; FAS TE block: inactive; PfM18AAP inh-2: 62; CTSL1 confirm: inactive

How did CCc1ccccc1NC(=O)Nn1cnnc1 do in these assays?
UCH37 DUB inh: inactive; ALR H2O2 inh: inactive; HDAC3 inh: inactive; Rtt109 HAT inh: inactive; PfM18AAP inh-1: 56; FAS TE block: inactive; PfM18AAP inh-2: 38; CTSL1 confirm: inactive

Results for C/C(CC(=O)Nc1ccccc1C#N)=N\NC(=O)c1ccncc1 ?
HDAC3 inh: inactive; Rtt109 HAT inh: inactive; PfM18AAP inh-1: 36.9; FAS TE block: inactive; PfM18AAP inh-2: inactive; CTSL1 confirm: inactive

What do the screens show for `Cc1ccc2cc(C=NNc3nc4ccccc4[nH]3)c(Cl)nc2c1`?
UCH37 DUB inh: inactive

Results for Cc1cc(OCC(=O)Nn2cnnc2)ccc1Br ?
UCH37 DUB inh: inactive; ALR H2O2 inh: inactive; HDAC3 inh: inactive; Rtt109 HAT inh: inactive; PfM18AAP inh-1: 56; FAS TE block: inactive; PfM18AAP inh-2: 59; CTSL1 confirm: inactive

Results for CCOC(=O)C1=C(C)n2c(sc(=Cc3cccc([N+](=O)[O-])c3)c2=O)=NC1c1ccc(O)c(OC)c1 (stereo unspecified) ?
UCH37 DUB inh: inactive

Results for COc1ccc(C(=O)Nc2ccc(C(C)=NNC(=O)c3ccccc3O)cc2)cc1OC ?
UCH37 DUB inh: inactive

How did Cc1onc(C(=O)NN)c1C(=O)Nc1ncc(C(F)(F)F)cc1Cl do in these assays?
UCH37 DUB inh: inactive; ALR H2O2 inh: inactive; HDAC3 inh: inactive; Rtt109 HAT inh: inactive; PfM18AAP inh-1: 55; FAS TE block: inactive; PfM18AAP inh-2: inactive; CTSL1 confirm: inactive

Assay outcomes (PubChem BioAssay)
